Data on 74 sequences can be found in the array DNA melting data of Ke et al. (doi:10.1101/2024.01.08.574731).

A short description of series [1]: folding enthalpy; higher = less favourable; fluorescence melt of hairpins on a sequencing array, two-state fit. As to conditions: sodium 0.088 M. The essentials:
(§1)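 Cy3 signals were normalised both to pre-quench Cy3 and to control constructs. They came from library hairpins carrying annealed Cy3 and quencher oligos on a sequenced MiSeq flow cell, imaged in 50 mM Na-HEPES pH 8.0, 25 mM NaCl, in 2.5 °C steps up to 60 °C. Bootstrapped two-state fits gave melting temperature and folding enthalpy, and four replicates were combined by inverse variance. Fitted temperatures were then raised by 9.35 °C to match UV melts.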

A short description of series [2]: melting temperature; fluorescence melt of hairpins on a sequencing array, two-state fit, raised by 9.35 °C to match UV melts. To be noted: sodium 0.088 M. A digest of the protocol: as §1

For GATCGATTCCTCGATC ((((((....)))))), the folding enthalpy in series [1] is -41.2 kcal/mol. Further, the Tm in series [2] stood at 52.3 °C.
On the same counts, the results for GGGACTGGAAACAGCCCC (((.(((....))).))) are -35.3 kcal/mol and 51.9 °C.
On the same counts, the results for CGAACGGAAACGTTATCG ((((((....)))..))) are -14.6 kcal/mol and 28.8 °C.
On the same counts, the results for GATCGGGATGCCGATC ((((((....)))))) are -42.1 kcal/mol and 57.4 °C.
For the sequence GATGGTGAAAACCATC ((((((....)))))), in series [1], the folding enthalpy is -36.5 kcal/mol. Moreover, the Tm in series [2] was determined as 57.8 °C.
For the sequence GTAATCGAAAGATTCTAC ((((((....)))..))), in series [1], the folding enthalpy was -18.5 kcal/mol. In series [2], the Tm stood at 28.8 °C.
On the same counts, the results for GACAGAGAAATCTGTC ((((((....)))))) are -33.2 kcal/mol and 50.9 °C.
On the same counts, the results for GCTGATCCGAAAGGAAGC (((..(((....)))))) are -18 kcal/mol and 39 °C.
Turning to GCCAACGAAAGTTCAGGC ((((((....)))..))), in series [1], the folding enthalpy was -28.2 kcal/mol. Moreover, the Tm in series [2] was determined as 40.7 °C.
On the same counts, the results for GGCAGGGGAAACCCCACC ((..(((....)))..)) are -16.5 kcal/mol and 31.6 °C.
In the case of GATCGCTACCGCGATC ((((((....)))))), the folding enthalpy in series [1] was -35.1 kcal/mol. Also, in series [2], the Tm amounted to 68.2 °C.
On the same counts, the results for CGACCGGAAACGGCCTCG ((((((....)))..))) are -11.9 kcal/mol and 30.2 °C.
On the same counts, the results for CGGAGCGGAAACGCGCCG (((.(((....))).))) are -27 kcal/mol and 68.6 °C.
On the same counts, the results for GCACGGCGAAAGCCCTGC (((.(((....))).))) are -26 kcal/mol and 47.3 °C.
With CGCATCGGAAACGAGCG (((.(((....)))))), in series [1], the folding enthalpy was -31.8 kcal/mol. For the same sequence, in series [2], the Tm was determined as 49.5 °C.
Take GGCTCCGAAAGGATGGCC ((((((....)))..))): the folding enthalpy in series [1] is -30.9 kcal/mol. Further, in series [2], the Tm was found to be 52.3 °C.
On the same counts, the results for GCTGGGAAACCAGC (((((....))))) are -29.9 kcal/mol and 65.4 °C.
As to GGGAGCGAAAGCTTTCCC ((((((....)))..))), the folding enthalpy in series [1] is -16.3 kcal/mol. Also, the Tm in series [2] turned out to be 40.4 °C.
On the same counts, the results for GGAATTCGAAAGAACTCC (((.(((....))).))) are -28.1 kcal/mol and 36.4 °C.
In the case of GTACCAGGAAACTAGTAC ((((.((....)).)))), the folding enthalpy in series [1] is -15.3 kcal/mol. Moreover, the Tm in series [2] worked out at 28.7 °C.
GATGTAGGAAACTACACC (.(((((....))))).): in series [1], the folding enthalpy is -17.8 kcal/mol. The Tm in series [2] came to 31.8 °C.
On the same counts, the results for GCTCTGTCGAAAGACAGC (((..(((....)))))) are -8.62 kcal/mol and 36.5 °C.
In the case of GTGAGTCGAAAGACCAC (((.(((....)))))), the folding enthalpy in series [1] is -33.7 kcal/mol. Further, the Tm in series [2] was found to be 53 °C.
On the same counts, the results for GCTGTCGAAAGACGAAGC ((((((....)))..))) are -18.4 kcal/mol and 44.3 °C.
On the same counts, the results for GCGCGCGAAAGCGCACGC ((((((....)))..))) are -11.7 kcal/mol and 67 °C.
Regarding GGAGCAGGAAACTGCTTC (.(((((....))))).), the folding enthalpy in series [1] is -26.4 kcal/mol. Besides, the Tm in series [2] was 51.7 °C.
Regarding GCATCCACGAAAGTGTGC (((..(((....)))))), the folding enthalpy in series [1] is -14.3 kcal/mol. For the same sequence, the Tm in series [2] amounted to 37.6 °C.
Consider AACGAGAAATCGTT (((((....))))), for which the folding enthalpy in series [1] is -16.9 kcal/mol. Further, in series [2], the Tm was 38.5 °C.
On the same counts, the results for GCGTGCTTACGC ((((....)))) are -16.9 kcal/mol and 54.9 °C.
On the same counts, the results for GCTTGTACGAAAGTAAGC (((..(((....)))))) are -24.9 kcal/mol and 37.7 °C.
On the same counts, the results for GATTGCGAAAGCAATATC ((((((....)))..))) are -13.1 kcal/mol and 50.1 °C.
On to GTAAGAGGAAACTCTCAC ((.((((....)))).)), for which the folding enthalpy in series [1] was -14.8 kcal/mol. In series [2], the Tm was 26.3 °C.
On the same counts, the results for GAGCTCCGAAAGGATCTC (((.(((....))).))) are -25 kcal/mol and 46.4 °C.
On the same counts, the results for GAACGCGGAAACGTGTTC ((((.((....)).)))) are -37.7 kcal/mol and 56 °C.
On the same counts, the results for GATCGTCAGCACGATC ((((((....)))))) are -27.8 kcal/mol and 52.6 °C.
Take GACCAACGAAAGTTAGTC (((.(((....))).))): the folding enthalpy in series [1] is -26 kcal/mol. In addition, the Tm in series [2] amounted to 38.8 °C.
On the same counts, the results for TTGAGGAAACTCAA (((((....))))) are -15.6 kcal/mol and 35.3 °C.
On the same counts, the results for GATCGGATATCCGATC ((((((....)))))) are -42.9 kcal/mol and 58.3 °C.
On the same counts, the results for GGTTTCGAAAGAACACC ((((((....))).))) are -26.8 kcal/mol and 37.6 °C.
In the case of GATCTGACCACAGATC ((((((....)))))), the folding enthalpy in series [1] is -36.3 kcal/mol. In series [2], the Tm stood at 49 °C.
On the same counts, the results for GTAAGGGGAAACCTTTAC ((((.((....)).)))) are -27.1 kcal/mol and 33.9 °C.
On the same counts, the results for GCGTTCGAAAGAAACCGC ((((((....)))..))) are -25.2 kcal/mol and 36.9 °C.
On the same counts, the results for GATCTATGGGTAGATC ((((((....)))))) are -33.2 kcal/mol and 45.6 °C.
Regarding GATCAGACGGCTGATC ((((((....)))))), the folding enthalpy in series [1] was -52.4 kcal/mol. Also, the Tm in series [2] was 51.7 °C.
On the same counts, the results for GGGTTACGAAAGTATCCC (((.(((....))).))) are -43.4 kcal/mol and 51.4 °C.
As to GCGACTGTTCGC ((((....)))), the folding enthalpy in series [1] was -22.5 kcal/mol. In addition, the Tm in series [2] is 47.8 °C.
In the case of GCCAACCGAAAGGTAGGC (((.(((....))).))), the folding enthalpy in series [1] is -39.1 kcal/mol. In addition, in series [2], the Tm is 60.4 °C.
On the same counts, the results for GTCCTCGGAAACGGGGAC ((((.((....)).)))) are -45.3 kcal/mol and 55.7 °C.
On to GTTAAGCGAAAGCTCAAC (((.(((....))).))), for which the folding enthalpy in series [1] is -16.7 kcal/mol. Further, the Tm in series [2] came to 37.6 °C.
On the same counts, the results for GATCGTTCCTACGATC ((((((....)))))) are -41.9 kcal/mol and 56.7 °C.
On the same counts, the results for GTGCATACGAAAGTACAC (((..(((....)))))) are -8.91 kcal/mol and 29.3 °C.
For the sequence GACTTGACGAAAGTCGTC (((..(((....)))))), in series [1], the folding enthalpy is -15.8 kcal/mol. For the same sequence, the Tm in series [2] stood at 51.7 °C.
In the case of GGAGGCGGAAACGCCCCC ((.((((....)))).)), the folding enthalpy in series [1] is -14.8 kcal/mol. The Tm in series [2] came to 56.4 °C.
On the same counts, the results for GTGTTCCGAAAGGACCAC (((.(((....))).))) are -38.4 kcal/mol and 49.7 °C.
Consider GCTATGGAAACATAGC ((((((....)))))), for which the folding enthalpy in series [1] is -35.4 kcal/mol. Moreover, the Tm in series [2] was determined as 55.6 °C.
GGCTCTGGAAACGGAGCC (((((.(....).))))): the folding enthalpy in series [1] was -47.1 kcal/mol. Also, the Tm in series [2] amounted to 60 °C.
In the case of GCCTCGCGAAAGCTCGGC (((..((....))..))), the folding enthalpy in series [1] is -26.6 kcal/mol. For the same sequence, the Tm in series [2] came to 46.4 °C.
On the same counts, the results for CTCTGGAAACAGAG (((((....))))) are -19.9 kcal/mol and 46.4 °C.
On the same counts, the results for GATCAGAGGTCTGATC ((((((....)))))) are -30.6 kcal/mol and 49.5 °C.
On the same counts, the results for GATCAACGCGTTGATC ((((((....)))))) are -54.2 kcal/mol and 59.5 °C.
In the case of GAAATTGGAAACGATTTC (((((.(....).))))), the folding enthalpy in series [1] is -30.1 kcal/mol. For the same sequence, in series [2], the Tm is 37.6 °C.
On the same counts, the results for GCGTATGGAAACGTATGC ((.((.(....).)).)) are -26.1 kcal/mol and 34.8 °C.
On the same counts, the results for GATCTGTGTACAGATC ((((((....)))))) are -47.9 kcal/mol and 56 °C.
On the same counts, the results for GCTACTCGAAAGAGGAGC (((.(((....))).))) are -37.4 kcal/mol and 61.6 °C.
For GTGTTCCCGAAAGGGCAC (((..(((....)))))), the folding enthalpy in series [1] is -22.4 kcal/mol. In addition, the Tm in series [2] was found to be 46.1 °C.
On the same counts, the results for GCCGGGCCGAAAGGCGGC (((..(((....)))))) are -17.6 kcal/mol and 59.4 °C.
On the same counts, the results for GCGCAACGAAAGTTCGC (((.(((....)))))) are -32 kcal/mol and 54.9 °C.
On the same counts, the results for GATCGACCCATCGATC ((((((....)))))) are -44.4 kcal/mol and 51.5 °C.
With GGACGGAAACGTCC (((((....))))), the folding enthalpy in series [1] is -31.9 kcal/mol. For the same sequence, the Tm in series [2] amounted to 66.4 °C.
On the same counts, the results for GGGACCGAAAGGTTTCCC ((((((....)))..))) are -18.6 kcal/mol and 42.5 °C.
As to GACCCCGGAAACGGGACC (..((((....))))..), the folding enthalpy in series [1] was -8.3 kcal/mol. The Tm in series [2] amounted to 28.1 °C.
On the same counts, the results for GACTCCGAAAGGAACGTC ((((((....)))..))) are -15.2 kcal/mol and 36 °C.
On the same counts, the results for GCCGGGGGAAACCCCAGC ((.((((....)))).)) are -21.2 kcal/mol and 50.3 °C.
On the same counts, the results for GCTAAGCGAAAGCCTGGC ((.(.((....)).).)) are -17.9 kcal/mol and 35.5 °C.
